Laboratory results: ChEMBL document CHEMBL1140864, “The synthesis of ursolic acid derivatives with cytotoxic activity and the investigation of their preliminary mechanism of action” (Bioorg Med Chem, 2009)

Key:
HeLa [1] = test: Antiproliferative activity against human HeLa cells after 96 hrs by MTT assay; assay type: functional, cell-based
Summary of the method: (§1)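 Cells grown in RPMI 1640 with 10% FBS and penicillin/streptomycin at […] °C, 5% CO2. Trypsinised cells seeded at 1.0–2.0 × 10³ per well overnight, then exposed to a concentration range in medium for 96 h. MTT (1 mg/mL) added for 4 h, formazan dissolved in DMSO, read at 490 nm. IC50 is the concentration that cuts cell number to 50%; at least three repeats.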

HeLa [2] = test: Antiproliferative activity against human HeLa cells at 10 uM after 96 hrs by MTT assay; assay type: functional
Summary of the method: (§2)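 Same MTT set-up (RPMI 1640/10% FBS, 1.0–2.0 × 10³ cells per well, 96 h exposure, 4 h MTT, formazan in DMSO read at 490 nm). Value is the percent inhibition at a single 10 µM concentration. Experiments repeated at least three times.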

HeLa [3] = test: Cell cycle arrest in human HeLa cells by accumulation at G2/M phase at 2.5 uM after 24 hrs using PI staining by flow cytometry; assay type: functional
Summary of the method: (§3)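 HeLa cells exposed for 24 h to 2.5, 5.0 or 10.0 µM; vehicle control 0.1% DMSO. Cellular DNA stained with propidium iodide, and cell-cycle phase fractions measured by flow cytometry. Experiments done three times.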

SK-OV-3 [4] = test: Antiproliferative activity against human SKOV3 cells after 96 hrs by MTT assay; assay type: functional, cell-based; details: SK-OV-3, 96 h; summary of the method: as §1
BGC-823 [5] = test: Antiproliferative activity against human BGC823 cells at 10 uM after 96 hrs by MTT assay; assay type: functional; details: BGC-823, 96 h; summary of the method: as §2
HeLa [6] = test: Cell cycle arrest in human HeLa cells by accumulation at S phase at 2.5 uM after 24 hrs using PI staining by flow cytometry; assay type: functional; summary of the method: as §3
SK-OV-3 [7] = test: Antiproliferative activity against human SKOV3 cells at 10 uM after 96 hrs by MTT assay; assay type: functional; details: SK-OV-3, 96 h; summary of the method: as §2
HeLa [8] = test: Induction of apoptosis in human HeLa cells assessed as DNA fragmentation after 24 hrs by agarose gel electrophoresis; assay type: functional, cell-based
Summary of the method: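 HeLa cells treated for 24 h, washed twice in PBS and lysed in 100 mM NaCl, 10 mM Tris–HCl pH 8.0, 25 mM EDTA, 0.1 mg/ml proteinase K at 50 °C for 12 h. DNA taken through phenol/chloroform/isoamyl alcohol and chloroform/isoamyl alcohol extraction, centrifuged at 12,000g for 30 min, then run on an agarose gel to look for laddering.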

HeLa [9] = test: Cell cycle arrest in human HeLa cells by accumulation at G1 phase at 10.0 uM after 24 hrs using PI staining by flow cytometry; assay type: functional; summary of the method: as §3
HeLa [10] = test: Cell cycle arrest in human HeLa cells by accumulation at G1 phase at 2.5 uM after 24 hrs using PI staining by flow cytometry; assay type: functional; summary of the method: as §3
HeLa [11] = test: Cell cycle arrest in human HeLa cells by accumulation at S phase at 10.0 uM after 24 hrs using PI staining by flow cytometry; assay type: functional; summary of the method: as §3
BGC-823 [12] = test: Antiproliferative activity against human BGC823 cells after 96 hrs by MTT assay; assay type: functional, cell-based; details: BGC-823, 96 h; summary of the method: as §1
HeLa [13] = test: Induction of apoptosis in human HeLa cells assessed as sub-diploid DNA content after 24 hrs by flow cytometry; assay type: functional, cell-based
Summary of the method: (§4)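 HeLa cells given 2.5, 5.0 or 10.0 µM and stained with propidium iodide. Apoptotic cells counted by flow cytometry as nuclei with sub-diploid DNA content, the region below the G1 peak; untreated cells served as control. Run three times.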

HeLa [14] = test: Cell cycle arrest in human HeLa cells by accumulation at G1 phase at 5.0 uM after 24 hrs using PI staining by flow cytometry; assay type: functional; summary of the method: as §3
HeLa [15] = test: Cell cycle arrest in human HeLa cells by accumulation at S phase at 5.0 uM after 24 hrs using PI staining by flow cytometry; assay type: functional; summary of the method: as §3
HeLa [16] = test: Cell cycle arrest in human HeLa cells by accumulation at G2/M phase at 5.0 uM after 24 hrs using PI staining by flow cytometry; assay type: functional; summary of the method: as §3
HeLa [17] = test: Induction of apoptosis in human HeLa cells assessed as apoptotic cells at 10 uM by flow cytometry; assay type: functional; summary of the method: as §4
HeLa [18] = test: Cell cycle arrest in human HeLa cells by accumulation at G2/M phase at 10.0 uM after 24 hrs using PI staining by flow cytometry; assay type: functional; summary of the method: as §3

| IC50 (HeLa [1]) | IC50 (BGC-823 [12]) | SMILES | inhibition at 10 µM (HeLa [2]) | inhibition at 10 µM (BGC-823 [5]) | also measured |
| --- | --- | --- | --- | --- | --- |
| > 10 µM |  | COC(=O)C(Cc1ccccc1)NC(=O)[C@]12CC[C@@H](C)[C@H](C)[C@H]1C1=CC[C@@H]3[C@@]4(C)CC[C@H](OC(C)=O)C(C)(C)[C@@H]4CC[C@@]3(C)[C@]1(C)CC2 (stereo not given in full) | 32.9% |  |  |
| > 10 µM |  | CCC(C)C(NC(=O)[C@]12CC[C@@H](C)[C@H](C)[C@H]1C1=CC[C@@H]3[C@@]4(C)CC[C@H](OC(C)=O)C(C)(C)[C@@H]4CC[C@@]3(C)[C@]1(C)CC2)C(=O)OC (stereo not given in full) | 15.9% |  |  |
| > 10 µM |  | C[C@H]1[C@H](C)CC[C@]2(C(=O)NC(CO)C(=O)O)CC[C@]3(C)C(=CC[C@@H]4[C@@]5(C)CC[C@H](O)C(C)(C)[C@@H]5CC[C@]43C)[C@H]12 (stereo not given in full) | 16.8% |  |  |
| 2.62 µM | 8.3 µM | CC(=O)OCC(C)NC(=O)[C@]12CC[C@@H](C)[C@H](C)[C@H]1C1=CC[C@@H]3[C@@]4(C)CC[C@H](OC(C)=O)C(C)(C)[C@@H]4CC[C@@]3(C)[C@]1(C)CC2 (stereo not given in full) | 69.3% | 56.3% | Activity (HeLa [3]): 13.6%; IC50 (SK-OV-3 [4]): 2.24 µM; Activity (HeLa [6]): 39.4%; inhibition at 10 µM (SK-OV-3 [7]): 70.5%; Activity (HeLa [8]): Dose-dependent effect; Activity (HeLa [9]): 36.7%; Activity (HeLa [10]): 47%; Activity (HeLa [11]): 54%; Activity (HeLa [13]): Dose-dependent effect; Activity (HeLa [14]): 46.7%; Activity (HeLa [15]): 44.8%; Activity (HeLa [16]): 8.5%; Activity (HeLa [17]): 32.5%; Activity (HeLa [18]): 9.3% |
| 1.13 µM | > 10 µM | CC(=O)OCCNC(=O)[C@]12CC[C@@H](C)[C@H](C)[C@H]1C1=CC[C@@H]3[C@@]4(C)CC[C@H](OC(C)=O)C(C)(C)[C@@H]4CC[C@@]3(C)[C@]1(C)CC2 | 73.5% | 42% | Activity (HeLa [3]): 9.2%; IC50 (SK-OV-3 [4]): 6.09 µM; Activity (HeLa [6]): 49.8%; inhibition at 10 µM (SK-OV-3 [7]): 54.8%; Activity (HeLa [8]): Dose-dependent effect; Activity (HeLa [9]): 51.1%; Activity (HeLa [10]): 41.1%; Activity (HeLa [11]): 44.8%; Activity (HeLa [13]): Dose-dependent effect; Activity (HeLa [14]): 41.8%; Activity (HeLa [15]): 45.9%; Activity (HeLa [16]): 12.3%; Activity (HeLa [17]): 35.3%; Activity (HeLa [18]): 4.2% |
| > 10 µM |  | CCC(C)C(NC(=O)[C@]12CC[C@@H](C)[C@H](C)[C@H]1C1=CC[C@@H]3[C@@]4(C)CC[C@H](O)C(C)(C)[C@@H]4CC[C@@]3(C)[C@]1(C)CC2)C(=O)O (stereo not given in full) | 16.8% |  | IC50 (SK-OV-3 [4]): > 10 µM; inhibition at 10 µM (SK-OV-3 [7]): 5.01% |
| 6.86 µM |  | COC(=O)C(NC(=O)[C@]12CC[C@@H](C)[C@H](C)[C@H]1C1=CC[C@@H]3[C@@]4(C)CC[C@H](OC(C)=O)C(C)(C)[C@@H]4CC[C@@]3(C)[C@]1(C)CC2)C(C)O (stereo not given in full) | 55.9% |  |  |
| 5.44 µM |  | CC(=O)O[C@H]1CC[C@]2(C)[C@H]3CC=C4[C@@H]5[C@@H](C)[C@H](C)CC[C@]5(C(=O)NC(C)CO)CC[C@@]4(C)[C@]3(C)CC[C@H]2C1(C)C (stereo not given in full) | 58.4% |  |  |
| > 10 µM |  | C[C@H]1[C@H](C)CC[C@]2(C(=O)NCC(=O)O)CC[C@]3(C)C(=CC[C@@H]4[C@@]5(C)CC[C@H](O)C(C)(C)[C@@H]5CC[C@]43C)[C@H]12 | 15.6% |  |  |
| > 10 µM | > 10 µM | C[C@H]1[C@H](C)CC[C@]2(C(=O)O)CC[C@]3(C)C(=CC[C@@H]4[C@@]5(C)CC[C@H](O)C(C)(C)[C@@H]5CC[C@]43C)[C@H]12 [URSOLIC ACID] | 12.4% | 10.2% | IC50 (SK-OV-3 [4]): > 10 µM; inhibition at 10 µM (SK-OV-3 [7]): 9.06% |
| > 10 µM |  | C[C@H]1[C@H](C)CC[C@]2(C(=O)NC(Cc3ccc(O)cc3)C(=O)O)CC[C@]3(C)C(=CC[C@@H]4[C@@]5(C)CC[C@H](O)C(C)(C)[C@@H]5CC[C@]43C)[C@H]12 (stereo not given in full) | 23.6% |  |  |
| > 10 µM |  | C[C@H]1[C@H](C)CC[C@]2(C(=O)NC(Cc3ccccc3)C(=O)O)CC[C@]3(C)C(=CC[C@@H]4[C@@]5(C)CC[C@H](O)C(C)(C)[C@@H]5CC[C@]43C)[C@H]12 (stereo not given in full) | 27.5% |  |  |
| 10.8 µM |  | CC(=O)O[C@H]1CC[C@]2(C)[C@H]3CC=C4[C@@H]5[C@@H](C)[C@H](C)CC[C@]5(C(=O)NCCO)CC[C@@]4(C)[C@]3(C)CC[C@H]2C1(C)C | 50.3% |  |  |
|  | 0.016 µM | CC(=O)O[C@H]1C(=O)[C@@]2(C)[C@H]([C@H](OC(=O)c3ccccc3)[C@]3(O)C[C@H](OC(=O)[C@H](O)[C@@H](NC(=O)c4ccccc4)c4ccccc4)C(C)=C1C3(C)C)[C@]1(OC(C)=O)CO[C@@H]1C[C@@H]2O [PACLITAXEL] |  |  | IC50 (SK-OV-3 [4]): 0.001 µM |
| 4.86 µM | > 10 µM | COC(=O)CNC(=O)[C@]12CC[C@@H](C)[C@H](C)[C@H]1C1=CC[C@@H]3[C@@]4(C)CC[C@H](OC(C)=O)C(C)(C)[C@@H]4CC[C@@]3(C)[C@]1(C)CC2 | 61.7% | 17.9% |  |
| 4.3 µM | > 10 µM | COC(=O)C(CO)NC(=O)[C@]12CC[C@@H](C)[C@H](C)[C@H]1C1=CC[C@@H]3[C@@]4(C)CC[C@H](OC(C)=O)C(C)(C)[C@@H]4CC[C@@]3(C)[C@]1(C)CC2 (stereo not given in full) | 59.9% | 15.7% |  |
| > 10 µM | > 10 µM | CC(=O)OCc1ccccc1NC(=O)[C@]12CC[C@@H](C)[C@H](C)[C@H]1C1=CC[C@@H]3[C@@]4(C)CC[C@H](OC(C)=O)C(C)(C)[C@@H]4CC[C@@]3(C)[C@]1(C)CC2 | 30.5% | 13% | IC50 (SK-OV-3 [4]): > 10 µM; inhibition at 10 µM (SK-OV-3 [7]): 1.19% |
| 9.04 µM | > 10 µM | COC(=O)C(Cc1ccc(O)cc1)NC(=O)[C@]12CC[C@@H](C)[C@H](C)[C@H]1C1=CC[C@@H]3[C@@]4(C)CC[C@H](OC(C)=O)C(C)(C)[C@@H]4CC[C@@]3(C)[C@]1(C)CC2 (stereo not given in full) | 51.5% | 41.6% |  |
| > 10 µM |  | CC(O)C(NC(=O)[C@]12CC[C@@H](C)[C@H](C)[C@H]1C1=CC[C@@H]3[C@@]4(C)CC[C@H](O)C(C)(C)[C@@H]4CC[C@@]3(C)[C@]1(C)CC2)C(=O)O (stereo not given in full) | 22% |  |  |
| 1.63 µM |  | CC(=O)O[C@H]1CC[C@]2(C)[C@H]3CC=C4[C@@H]5[C@@H](C)[C@H](C)CC[C@]5(C(=O)Nc5ccccc5CO)CC[C@@]4(C)[C@]3(C)CC[C@H]2C1(C)C | 77.5% |  |  |
| > 10 µM |  | CC(=O)O[C@H]1CC[C@]2(C)[C@H]3CC=C4[C@@H]5[C@@H](C)[C@H](C)CC[C@]5(C(=O)O)CC[C@@]4(C)[C@]3(C)CC[C@H]2C1(C)C [O-ACETYLURSOLIC ACID] | 37.8% |  |  |
